Calls of active or inactive are those of the source. The rule behind the calls is not given here.
Tests used:
PANC-1 [1] = assay: Induction of apoptosis in human PANC-1 cells assessed as early apoptotic cells at 2.5 uM incubated for 48 hrs by Annexin V-FITC/PI staining based flow cytometry (reference value: 1.88 %); type: functional
BXPC-3 [2] = assay: Induction of cell cycle arrest in human BXPC-3 cells assessed as accumulation at G2 phase at 2.5 uM incubated for 48 hrs by PI/RNase staining based flow cytometry (reference value: 8.15 %); type: functional
PANC-1 [3] = assay: Induction of cell cycle arrest in human PANC-1 cells assessed as accumulation at G1 phase at 2.5 uM incubated for 48 hrs by PI/RNase staining based flow cytometry (reference value: 82.0 %); type: functional
[4] = Toxicity in BALB/c nude mouse xenografted with human BxPC-3 cells assessed as body weight loss at 5 to 15 mg/kg, ip qd for 21 days; conditions: in vivo, 504 h
PANC-1 [5] = assay: Inhibition of Hh signaling pathway in human PANC-1 cells assessed as reduction in Ptch1 mRNA level incubated for 48 hrs by qRT-PCR analysis; type: cell-based
Summary of the method: (§1)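 Total RNA was extracted by column kit after 48 h treatment and checked spectrophotometrically. Gli1 and Ptch1 transcripts were quantified by real-time RT-qPCR with GAPDH as internal control. Results are fold change relative to the untreated group; three separate experiments.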

PANC-1 [6] = assay: Induction of apoptosis in human PANC-1 cells assessed as late apoptotic cells at 10 uM incubated for 48 hrs by Annexin V-FITC/PI staining based flow cytometry (reference value: 2.74 %); type: functional
BXPC-3 [7] = assay: Induction of apoptosis in human BXPC-3 cells assessed as early apoptotic cells at 5 uM incubated for 48 hrs by Annexin V-FITC/PI staining based flow cytometry (reference value: 1.11 %); type: functional
BxPC-3 [8] = assay: Antitumor activity aginst human BxPC-3 cells xenografted in BALB/c nude mouse assessed as decrease in tumor volume at 10 mg/kg, ip qd for 21 days relative to control; set-up: scale not given: the % may be the effect or the level left; conditions: time 21 day
BXPC-3 [9] = assay: Induction of apoptosis in human BXPC-3 cells assessed as necrotic cells at 10 uM incubated for 48 hrs by Annexin V-FITC/PI staining based flow cytometry (reference value: 0.71 %); type: functional
[10] = Toxicity in BALB/c nude mouse xenografted with human BxPC-3 cells assessed as tissue fibrosis in liver at 5 to 15 mg/kg, ip qd for 21 days by H and E staining based analysis; conditions: in vivo, 504 h
PANC-1 [11] = assay: Inhibition of Hh signaling pathway in human PANC-1 cells assessed as reduction in Gli1 level incubated for 48 hrs by Western blot analysis; type: cell-based; conditions: dose 2.5-10 µM
Summary of the method: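 Cells were treated in 6-well plates for 48 h, lysed by sonication in RIPA with PMSF, and quantified by BCA. 20-30 μg protein was run on 6-12% gradient SDS-PAGE and transferred to PVDF. Membranes were blocked 2 h at room temperature, probed with anti-Gli1 overnight at 4 °C and secondary 1.5 h at room temperature, then developed by ECL. Densitometry was normalised to β-actin; three separate experiments.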

BxPC-3 [12] = assay: Antitumor activity aginst human BxPC-3 cells xenografted in BALB/c nude mouse assessed as decrease in tumor weight at 15 mg/kg, ip qd for 21 days; conditions: time 21.0 day
[13] = Inhibition of Hh signaling pathway in mouse NIH3T3 cells incubated for 48 hrs by Gli luciferase reporter assay; type: cell-based; conditions: NIH3T3, 48 h
Summary of the method: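 Reporter cells were seeded in 96-well plates, incubated overnight, then treated for 48 h. Lysate luciferase activity was measured with a dual-luciferase system, and firefly signal was normalised to Renilla.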

BXPC-3 [14] = assay: Induction of apoptosis in human BXPC-3 cells assessed as early apoptotic cells at 8 uM incubated for 48 hrs by Annexin V-FITC/PI staining based flow cytometry (reference value: 1.11 %); type: functional
PANC-1 [15] = assay: Induction of cell cycle arrest in human PANC-1 cells assessed as accumulation at S phase at 10 uM incubated for 48 hrs by PI/RNase staining based flow cytometry (reference value: 7.58 %); type: functional
PANC-1 [16] = assay: Induction of apoptosis in human PANC-1 cells assessed as necrotic cells at 5 uM incubated for 48 hrs by Annexin V-FITC/PI staining based flow cytometry (reference value: 2.24 %); type: functional
PANC-1 [17] = assay: Induction of apoptosis in human PANC-1 cells assessed as necrotic cells at 10 uM incubated for 48 hrs by Annexin V-FITC/PI staining based flow cytometry (reference value: 2.24 %); type: functional
Mus musculus = assay: In vivo inhibition of Gli1 in human BxPC-3 cells xenografted in BALB/c nude mouse at 5 to 15 mg/kg, ip qd for 21 days by IHC analysis; conditions: dose 5-15 mg/kg, time 21.0 day
BXPC-3 [18] = assay: Induction of apoptosis in human BXPC-3 cells assessed as late apoptotic cells at 8 uM incubated for 48 hrs by Annexin V-FITC/PI staining based flow cytometry (reference value: 6.72 %); type: functional
BXPC-3 [19] = assay: Induction of cell cycle arrest in human BXPC-3 cells assessed as accumulation at G2 phase at 5 uM incubated for 48 hrs by PI/RNase staining based flow cytometry (reference value: 8.15 %); type: functional
PANC-1 [20] = assay: Induction of cell cycle arrest in human PANC-1 cells assessed as accumulation at G2 phase at 10 uM incubated for 48 hrs by PI/RNase staining based flow cytometry (reference value: 5.83 %); type: functional
BXPC-3 [21] = assay: Induction of apoptosis in human BXPC-3 cells assessed as viable cells at 10 uM incubated for 48 hrs by Annexin V-FITC/PI staining based flow cytometry (reference value: 91.5 %); type: functional; conditions: read-out: Activity
PANC-1 [22] = assay: Inhibition of Hh signaling pathway in human PANC-1 cells assessed as reduction in Gli1 mRNA level incubated for 48 hrs by qRT-PCR analysis; type: cell-based; conditions: dose 2.5-10 µM; summary of the method: as §1
BXPC-3 [23] = assay: Induction of apoptosis in human BXPC-3 cells assessed as necrotic cells at 8 uM incubated for 48 hrs by Annexin V-FITC/PI staining based flow cytometry (reference value: 0.71 %); type: functional
BXPC-3 [24] = assay: Induction of cell cycle arrest in human BXPC-3 cells assessed as accumulation at S phase at 2.5 uM incubated for 48 hrs by PI/RNase staining based flow cytometry (reference value: 8.18 %); type: functional
BXPC-3 [25] = assay: Induction of apoptosis in human BXPC-3 cells assessed as necrotic cells at 5 uM incubated for 48 hrs by Annexin V-FITC/PI staining based flow cytometry (reference value: 0.71 %); type: functional
BXPC-3 [26] = assay: Induction of cell cycle arrest in human BXPC-3 cells assessed as accumulation at S phase at 5 uM incubated for 48 hrs by PI/RNase staining based flow cytometry (reference value: 8.18 %); type: functional
BXPC-3 [27] = assay: Induction of cell cycle arrest in human BXPC-3 cells assessed as accumulation at G1 phase at 10 uM incubated for 48 hrs by PI/RNase staining based flow cytometry (reference value: 84.2 %); type: functional

`CN(C)Cc1ccc(NC(=O)c2ccc(Nc3nccc(-c4cccnc4)n3)cc2)cc1` gave an Activity (PANC-1 [1]) of 1.97%, an Activity (BXPC-3 [2]) of 11.3% and an Activity (PANC-1 [3]) of 83.7%. For the same molecule, the Activity [4] was “Non-toxic”, the inhibition (PANC-1 [5]) was “Dose-dependent-effect” and the Activity (PANC-1 [6]) was 22.3%. It also gave an Activity (BXPC-3 [7]) of 2.71%, an Activity (BxPC-3 [8]) of 80% and an Activity (BXPC-3 [9]) of 2.32%. For the same molecule, the Activity [10] was “Non-toxic”, the inhibition (PANC-1 [11]) was “Dose-dependent-effect” and the Activity (BxPC-3 [12]) was “Active”. It also gave an IC50 [13] of 2.7 nM, an Activity (BXPC-3 [14]) of 2.65% and an Activity (PANC-1 [15]) of 10.5%. The Activity (PANC-1 [16]) was 2.39%, the Activity (PANC-1 [17]) was 2.56% and the inhibition (Mus musculus) was “Active”. For the same molecule, the Activity (BXPC-3 [18]) was 12.3%, the Activity (BXPC-3 [19]) was 12.5% and the Activity (PANC-1 [20]) was 12.2%. The viability at 10 µM (BXPC-3 [21]) was 71.8%, the inhibition (PANC-1 [22]) was “Dose-dependent-effect” and the Activity (BXPC-3 [23]) was 2.47%. It also gave an Activity (BXPC-3 [24]) of 11.1%, an Activity (BXPC-3 [25]) of 1.02% and an Activity (BXPC-3 [26]) of 4.09%. For the same molecule, the Activity (BXPC-3 [27]) was 92.9%.
